From ChEMBL document CHEMBL5705905, “Pharmacological targeting of kinases MST1 and MST2 augments tissue repair and regeneration” (Sci Transl Med, 2016) come the findings set out here.

SMILES strings stand for the structures. The source made the active and inactive calls. The rule behind the calls is not given here.

Data set [1] addresses T1, Serine/threonine-protein kinase 3 (Homo sapiens, UniProt Q13188).
T1 sequence (Q13188 whole entry): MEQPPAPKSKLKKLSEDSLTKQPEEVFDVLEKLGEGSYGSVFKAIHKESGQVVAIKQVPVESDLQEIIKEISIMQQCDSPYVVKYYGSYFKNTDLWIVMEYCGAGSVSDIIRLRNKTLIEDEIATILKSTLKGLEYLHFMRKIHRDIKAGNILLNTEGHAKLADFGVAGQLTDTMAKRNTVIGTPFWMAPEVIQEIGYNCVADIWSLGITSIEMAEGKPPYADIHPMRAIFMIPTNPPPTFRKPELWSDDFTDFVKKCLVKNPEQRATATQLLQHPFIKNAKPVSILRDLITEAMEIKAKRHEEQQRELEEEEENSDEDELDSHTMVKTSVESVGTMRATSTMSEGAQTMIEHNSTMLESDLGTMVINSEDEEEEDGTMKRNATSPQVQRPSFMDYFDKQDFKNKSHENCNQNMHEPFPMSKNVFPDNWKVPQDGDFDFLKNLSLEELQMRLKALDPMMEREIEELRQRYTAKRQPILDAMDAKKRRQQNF
Nature of the data set: Inhibition of MST2 (unknown origin) in presence of ATP by enzymatic assay.

Data set [2] can be described thus: Acute toxicity in wild-type mouse assessed as ratio of liver weight to body weight at 1 mg/kg,ip administrated twice daily for 6 days. It is filed as organism-based. The conditions noted are these: in vivo, 144 h, time 6 day. The essentials:
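Wild-type mice underwent two-thirds partial hepatectomy with vehicle or 1 mg/kg i.p. twice per day, starting with a dose before surgery. Liver/body weight ratio was followed over postoperative days, n = 5; means ± SD.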

The target in data set [3] is Serine/threonine-protein kinase BRSK2 (Homo sapiens) (UniProt Q8IWQ3). Nature of the data set: Inhibition of BRSK2 (unknown origin) assessed as remaining activity at 1 uM by Kinome scan method relative to control. Summed up: (§1)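 Active-site-dependent competition-binding (KINOMEscan) panel of 468 kinases, test compound at 1 μM (from a 10 mM DMSO stock). Read-out is ctrl% = (test signal − positive control signal)/(negative control signal − positive control signal) × 100. DMSO is the negative control (100%) and a control compound is the positive control (0%). Lower ctrl% means tighter binding.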

For data set [4], the target named is Serine/threonine-protein kinase LATS1 (Homo sapiens) (UniProt O95835). Nature of the data set: Inhibition of LATS1 (unknown origin) assessed as remaining activity at 1 uM by Kinome scan method relative to control.
Data set [5] has as its target Serine/threonine-protein kinase D2 (Homo sapiens) (UniProt Q9BZL6). Nature of the data set: Inhibition of PRKD2 (unknown origin) assessed as remaining activity at 1 uM by Kinome scan method relative to control.
For data set [6], the system named is HepG2. Nature of the data set: Induction of apoptosis in human HepG2 cells overexpressing MST2 assessed as necrosis cells at 3 uM by annexinV staining (Rvb =0.24 %). Format: functional.
For data set [7], the target named is Serine/threonine-protein kinase PknB (Mycobacterium tuberculosis) (UniProt P9WI81). Nature of the data set: Inhibition of Mycobacterium tuberculosis PknB assessed as remaining activity at 1 uM by Kinome scan method relative to control. The essentials: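 KINOMEscan active-site competition binding assay at 1 μM against 468 kinases. Ctrl% = (test − positive control)/(negative control DMSO − positive control) × 100; lower values mean tighter binding.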

For data set [8], the target named is Serine/threonine-protein kinase PLK4 (Homo sapiens) (UniProt O00444). Put plainly: Inhibition of PLK4 (unknown origin) assessed as remaining activity at 1 uM by Kinome scan method relative to control.
In data set [9] the target is Mitogen-activated protein kinase 9 (Homo sapiens) (UniProt P45984). Nature of the data set: Inhibition of JNK2 (unknown origin) assessed as remaining activity at 1 uM by Kinome scan method relative to control.
The subject of data set [10] is Primary hepatocyte. Put plainly: Inhibition of MST1/2 (unknown origin) in mouse Primary hepatocyte cells assessed as H2O2 stimulated MST1/2 autophosphorylation level at 1 to 3 uM by immunoblot analysis. Format: cell-based. The following applies: dose 1-3 µM. On the technique in general: Immunoblotting shows a protein as a band on a membrane.
Data set [11] concerns Epidermal growth factor receptor (Homo sapiens), P00533 [L858R,T790M]. Put plainly: Inhibition of EGFR L858R/T790M mutant (unknown origin) assessed as remaining activity at 1 uM by Kinome scan method relative to control.
Data set [12] has as its target Calcium/calmodulin-dependent protein kinase type 1D (Homo sapiens) (UniProt Q8IU85). Nature of the data set: Inhibition of CAMK1D (unknown origin) assessed as remaining activity at 1 uM by Kinome scan method relative to control. The essentials: (§2)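 Active-site-dependent competition-binding profiling (KINOMEscan) at 1 μM against a 468-kinase panel; compound supplied from a 10 mM DMSO stock. Read-out is ctrl% = (test signal − positive control signal)/(negative control signal − positive control signal) × 100. DMSO is the negative control (100%) and a control compound the positive control (0%). Lower ctrl% means tighter binding.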

For data set [13], the target named is Insulin-like growth factor 1 receptor (Homo sapiens) (UniProt P08069). Put plainly: Inhibition of IGF1R (unknown origin) assessed as remaining activity at 1 uM by Kinome scan method relative to control.
The target in data set [14] is Mitogen-activated protein kinase 11 (Homo sapiens) (UniProt Q15759). Nature of the data set: Inhibition of P38beta (unknown origin) assessed as remaining activity at 1 uM by Kinome scan method relative to control.
The subject of data set [15] is Phosphatidylinositol 4,5-bisphosphate 3-kinase catalytic subunit alpha isoform (Homo sapiens), P42336 [E545A]. Nature of the data set: Inhibition of PIK3CA E545A mutant (unknown origin) assessed as remaining activity at 1 uM by Kinome scan method relative to control.
For data set [16], the target named is Activin receptor type-2B (Homo sapiens) (UniProt Q13705). Put plainly: Inhibition of ACVR2B (unknown origin) assessed as remaining activity at 1 uM by Kinome scan method relative to control. The essentials: as §1
Data set [17] concerns HepG2. Put plainly: Inhibition of Flag-tagged MST1 Y101F mutant (unknown origin) in human HepG2 cells assessed as MOB1 phosphorylation level at 0.3 to 10 uM by immunoblot analysis. Format: cell-based. The following applies: dose 0.3-10 µM.
The target of data set [18] is Serine/threonine-protein kinase 32C (Homo sapiens) (UniProt Q86UX6). Nature of the data set: Inhibition of YANK3 (unknown origin) assessed as remaining activity at 1 uM by Kinome scan method relative to control.
Data set [19] addresses Casein kinase II subunit alpha' (Homo sapiens) (UniProt P19784). Nature of the data set: Inhibition of CSNK2A2 (unknown origin) assessed as remaining activity at 1 uM by Kinome scan method relative to control. Summed up:
as §2

The target in data set [20] is Serine/threonine-protein kinase ULK1 (Homo sapiens) (UniProt O75385). Put plainly: Inhibition of ULK1 (unknown origin) assessed as remaining activity at 1 uM by Kinome scan method relative to control.
For data set [21], the target named is Epidermal growth factor receptor (Homo sapiens) (UniProt P00533). Put plainly: Inhibition of EGFR (unknown origin) assessed as remaining activity at 1 uM by Kinome scan method relative to control.
Data set [22] in a line: Acute toxicity in wild-type mouse assessed as cell proliferation in liver at 3 mg/kg,ip administrated daily for 7 days by Ki67 staining. The following applies: in vivo, 168 h, time 7 day. Format: organism-based. Summed up: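 Wild-type mice received vehicle or 3 mg/kg i.p. daily for 7 days. Ki67 staining of sections from various tissues with quantification of positive cells, n = 6; means ± SD, Student's t test. Daily weights, physical activity and serum chemistry were also monitored.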

Chain of Mitogen-activated protein kinase 11 (Homo sapiens) (Q15759 whole entry, canonical isoform): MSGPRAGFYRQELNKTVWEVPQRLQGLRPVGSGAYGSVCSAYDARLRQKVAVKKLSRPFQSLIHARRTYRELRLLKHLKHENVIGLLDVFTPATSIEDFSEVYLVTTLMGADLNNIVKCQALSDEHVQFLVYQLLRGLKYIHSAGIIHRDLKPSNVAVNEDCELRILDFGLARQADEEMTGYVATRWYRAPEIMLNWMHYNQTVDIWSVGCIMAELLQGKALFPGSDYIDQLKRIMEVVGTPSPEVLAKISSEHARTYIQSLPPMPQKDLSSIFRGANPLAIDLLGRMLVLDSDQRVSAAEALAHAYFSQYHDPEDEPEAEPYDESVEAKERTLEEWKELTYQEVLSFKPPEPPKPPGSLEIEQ
Chain of Serine/threonine-protein kinase LATS1 (Homo sapiens) (O95835 whole entry): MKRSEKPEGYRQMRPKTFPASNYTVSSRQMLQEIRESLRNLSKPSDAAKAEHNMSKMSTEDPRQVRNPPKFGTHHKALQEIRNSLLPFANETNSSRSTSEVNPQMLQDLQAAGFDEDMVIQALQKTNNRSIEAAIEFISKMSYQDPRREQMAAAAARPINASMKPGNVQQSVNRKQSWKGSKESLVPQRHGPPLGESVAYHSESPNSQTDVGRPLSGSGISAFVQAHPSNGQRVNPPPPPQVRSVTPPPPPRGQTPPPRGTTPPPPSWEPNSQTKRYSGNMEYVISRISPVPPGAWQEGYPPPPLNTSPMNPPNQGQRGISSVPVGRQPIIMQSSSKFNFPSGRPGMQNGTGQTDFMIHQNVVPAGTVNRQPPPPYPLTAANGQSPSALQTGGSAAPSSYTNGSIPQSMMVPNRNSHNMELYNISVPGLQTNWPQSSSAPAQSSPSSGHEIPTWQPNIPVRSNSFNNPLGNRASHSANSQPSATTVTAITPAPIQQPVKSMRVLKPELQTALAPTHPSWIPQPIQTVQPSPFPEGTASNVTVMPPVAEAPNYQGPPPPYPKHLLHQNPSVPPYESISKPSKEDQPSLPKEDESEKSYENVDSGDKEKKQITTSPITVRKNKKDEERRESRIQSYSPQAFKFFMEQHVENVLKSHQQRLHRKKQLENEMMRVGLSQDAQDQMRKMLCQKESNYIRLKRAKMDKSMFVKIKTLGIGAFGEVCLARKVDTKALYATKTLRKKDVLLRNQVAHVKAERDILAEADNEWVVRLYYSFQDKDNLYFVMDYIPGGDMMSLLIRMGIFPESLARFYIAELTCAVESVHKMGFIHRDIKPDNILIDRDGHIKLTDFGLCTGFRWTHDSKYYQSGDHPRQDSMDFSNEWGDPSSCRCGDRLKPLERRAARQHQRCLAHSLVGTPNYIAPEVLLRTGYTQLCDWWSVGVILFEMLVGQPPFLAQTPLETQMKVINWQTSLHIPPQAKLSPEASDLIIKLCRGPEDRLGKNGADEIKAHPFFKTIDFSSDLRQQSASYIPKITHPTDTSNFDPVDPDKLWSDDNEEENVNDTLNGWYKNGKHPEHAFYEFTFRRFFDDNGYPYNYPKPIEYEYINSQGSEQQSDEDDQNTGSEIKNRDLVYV
Chain of Insulin-like growth factor 1 receptor (Homo sapiens) (P08069 31-736 limits assumed): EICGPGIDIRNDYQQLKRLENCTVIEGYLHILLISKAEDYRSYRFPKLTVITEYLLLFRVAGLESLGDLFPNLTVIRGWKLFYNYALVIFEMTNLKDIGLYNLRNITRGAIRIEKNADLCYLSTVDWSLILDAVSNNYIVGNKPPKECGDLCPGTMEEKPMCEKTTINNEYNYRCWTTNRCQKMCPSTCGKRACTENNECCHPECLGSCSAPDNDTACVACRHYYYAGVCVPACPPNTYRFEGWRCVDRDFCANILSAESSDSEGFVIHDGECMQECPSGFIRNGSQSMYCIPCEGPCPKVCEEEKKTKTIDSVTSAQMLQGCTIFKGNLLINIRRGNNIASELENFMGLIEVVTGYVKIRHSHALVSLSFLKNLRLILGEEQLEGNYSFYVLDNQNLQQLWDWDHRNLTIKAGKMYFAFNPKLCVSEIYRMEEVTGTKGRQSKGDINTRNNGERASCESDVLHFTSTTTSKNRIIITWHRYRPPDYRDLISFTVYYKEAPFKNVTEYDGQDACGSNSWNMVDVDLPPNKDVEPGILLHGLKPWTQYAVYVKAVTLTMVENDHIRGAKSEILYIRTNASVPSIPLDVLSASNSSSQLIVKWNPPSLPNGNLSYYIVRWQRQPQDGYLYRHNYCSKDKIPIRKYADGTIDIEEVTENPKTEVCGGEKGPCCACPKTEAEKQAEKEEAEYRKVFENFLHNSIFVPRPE
Chain of Insulin-like growth factor 1 receptor (Homo sapiens) (P08069 741-1367 limits assumed): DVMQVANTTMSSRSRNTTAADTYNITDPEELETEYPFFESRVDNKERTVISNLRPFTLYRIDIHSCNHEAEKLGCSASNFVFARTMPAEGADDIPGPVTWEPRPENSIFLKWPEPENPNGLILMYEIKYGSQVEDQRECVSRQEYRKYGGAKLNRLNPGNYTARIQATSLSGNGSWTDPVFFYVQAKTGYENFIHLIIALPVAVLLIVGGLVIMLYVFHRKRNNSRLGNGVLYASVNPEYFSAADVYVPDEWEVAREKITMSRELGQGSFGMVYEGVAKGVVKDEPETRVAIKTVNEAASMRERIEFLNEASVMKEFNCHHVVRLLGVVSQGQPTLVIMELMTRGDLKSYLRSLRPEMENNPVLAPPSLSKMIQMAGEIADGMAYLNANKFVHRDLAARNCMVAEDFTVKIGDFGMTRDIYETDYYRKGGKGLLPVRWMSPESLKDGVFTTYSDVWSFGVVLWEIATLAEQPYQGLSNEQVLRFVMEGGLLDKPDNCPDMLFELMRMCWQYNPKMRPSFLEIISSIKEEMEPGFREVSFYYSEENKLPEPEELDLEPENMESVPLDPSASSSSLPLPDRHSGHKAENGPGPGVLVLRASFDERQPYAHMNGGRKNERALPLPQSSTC
Chain of Serine/threonine-protein kinase ULK1 (Homo sapiens) (O75385 whole entry): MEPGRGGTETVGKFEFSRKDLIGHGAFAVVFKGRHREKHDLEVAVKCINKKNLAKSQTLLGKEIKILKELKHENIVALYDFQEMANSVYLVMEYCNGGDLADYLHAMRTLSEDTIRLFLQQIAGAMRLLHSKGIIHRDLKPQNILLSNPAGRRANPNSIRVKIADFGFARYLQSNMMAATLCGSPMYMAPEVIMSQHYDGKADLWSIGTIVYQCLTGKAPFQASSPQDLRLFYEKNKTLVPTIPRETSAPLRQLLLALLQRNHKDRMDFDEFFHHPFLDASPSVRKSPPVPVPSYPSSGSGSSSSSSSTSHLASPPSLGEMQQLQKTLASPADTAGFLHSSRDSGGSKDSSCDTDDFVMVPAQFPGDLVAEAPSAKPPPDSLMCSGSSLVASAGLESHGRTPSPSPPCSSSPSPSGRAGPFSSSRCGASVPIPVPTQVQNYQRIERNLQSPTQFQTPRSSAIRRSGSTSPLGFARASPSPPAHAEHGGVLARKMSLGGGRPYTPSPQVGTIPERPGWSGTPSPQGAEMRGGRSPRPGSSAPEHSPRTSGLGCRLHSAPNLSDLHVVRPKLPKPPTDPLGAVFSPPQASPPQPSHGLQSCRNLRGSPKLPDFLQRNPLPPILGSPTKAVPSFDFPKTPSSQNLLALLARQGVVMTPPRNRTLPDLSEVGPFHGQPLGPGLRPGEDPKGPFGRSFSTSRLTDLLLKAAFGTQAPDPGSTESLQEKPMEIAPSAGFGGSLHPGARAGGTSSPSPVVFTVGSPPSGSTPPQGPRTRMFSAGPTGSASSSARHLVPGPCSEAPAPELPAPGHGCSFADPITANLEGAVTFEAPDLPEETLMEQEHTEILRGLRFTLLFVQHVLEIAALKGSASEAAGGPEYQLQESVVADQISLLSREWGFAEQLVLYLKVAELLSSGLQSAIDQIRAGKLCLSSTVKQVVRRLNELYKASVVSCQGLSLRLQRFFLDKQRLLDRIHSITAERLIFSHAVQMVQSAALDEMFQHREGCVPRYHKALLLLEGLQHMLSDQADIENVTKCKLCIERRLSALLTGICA
Chain of Serine/threonine-protein kinase D2 (Homo sapiens) (Q9BZL6 whole entry): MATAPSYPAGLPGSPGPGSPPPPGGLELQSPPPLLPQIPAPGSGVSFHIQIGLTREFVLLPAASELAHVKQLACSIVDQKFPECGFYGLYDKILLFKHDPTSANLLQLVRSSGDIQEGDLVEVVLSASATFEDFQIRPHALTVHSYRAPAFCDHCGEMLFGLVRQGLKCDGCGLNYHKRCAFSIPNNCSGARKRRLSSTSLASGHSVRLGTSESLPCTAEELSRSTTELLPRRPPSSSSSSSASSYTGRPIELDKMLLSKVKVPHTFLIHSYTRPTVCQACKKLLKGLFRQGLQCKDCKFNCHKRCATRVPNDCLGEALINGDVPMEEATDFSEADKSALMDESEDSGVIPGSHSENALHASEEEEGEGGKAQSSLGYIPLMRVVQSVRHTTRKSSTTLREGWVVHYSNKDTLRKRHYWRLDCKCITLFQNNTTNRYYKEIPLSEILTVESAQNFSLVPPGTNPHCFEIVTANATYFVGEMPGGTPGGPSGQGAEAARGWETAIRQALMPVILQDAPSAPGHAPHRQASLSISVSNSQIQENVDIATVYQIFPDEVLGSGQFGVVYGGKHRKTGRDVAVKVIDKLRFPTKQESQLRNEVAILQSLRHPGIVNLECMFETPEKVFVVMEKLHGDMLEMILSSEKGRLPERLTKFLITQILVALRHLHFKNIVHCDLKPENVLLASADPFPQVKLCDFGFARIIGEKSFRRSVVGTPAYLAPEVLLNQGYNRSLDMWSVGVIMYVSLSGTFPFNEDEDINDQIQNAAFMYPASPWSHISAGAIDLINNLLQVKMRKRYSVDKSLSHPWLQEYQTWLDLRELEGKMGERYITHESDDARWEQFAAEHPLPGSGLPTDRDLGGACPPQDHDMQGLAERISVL

As a reminder, the IC50 is the concentration that inhibits the measured activity by half. On to `CN1C(=O)c2sccc2N(C)c2nc(Nc3ccc(S(N)(=O)=O)cc3)ncc21`, for which the IC50 in [1] was 18.2 nM. Further, the Activity result is “Non-Toxic” in data set [2]; 99% in [3]; 100% in [4]; 87% in data set [5]; 0.27% in data set [6]; 89% in data set [7]. Further, the Activity in data set [8] was found to be 14%; in data set [9], 82%; in [11], 77%; in [12], 100%; in [13] it was 94%; in [14] it was 83%. The Activity turned out to be 81% in data set [15]; 100% in [16]; 100% in data set [18]; 97% in data set [19]; 21% in [20]; 100% in [21]. Further, in data set [22], the Activity result is given as “Non-Toxic”. Moreover, the inhibition entry in [10] and in data set [17] was “Active” in each case.
